For one test, the system named is SW-620. Nature of the test: In vitro cytotoxicity against human colon SW-620 cancer cell line. The class given is functional.
The next test concerns Hs-578T. Description: In vitro cytotoxicity against human breast Hs 578.T cancer cell line. The class given is functional.
For test [1], the system named is Nucleic Acid. Description: DNA binding ability by thermal denaturation studies using calf thymus DNA after incubation at 37 degree C for 36 hour. The following applies: Bos taurus. The class given is nucleic-acid assay. The method, boiled down:
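Calf thymus DNA 100 µM with PBD 20 µM (1:5 [PBD]:[DNA]) in 10 mM sodium phosphate + 1 mM EDTA, pH 7.00, incubated at 37 °C for 0, 18 or 36 h. Thermal melting measured; ΔTm taken relative to CT-DNA alone, whose Tm is the mean of 10 separate determinations.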

Test [2] has as its system Nucleic Acid. Nature of the test: DNA binding ability by thermal denaturation studies using calf thymus DNA after incubation at 37 degree C for 18 hour. The following applies: Bos taurus. The class given is nucleic-acid assay.
The subject of test [3] is SF-268. Nature of the test: In vitro anticancer activity was evaluated for the percentage growth of human (CNS) SF-268 cell line. The test is classed as functional. Summed up: (§1)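 Each cell line received a single dose of 10^-4 M, and the read-out was percentage growth.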
The subject of test [4] is SF-268. Nature of the test: In vitro cytotoxicity against human CNS SF-268 cancer cell line. The test is classed as functional.
A further test relates to UO-31. Nature of the test: In vitro cytotoxicity against human renal UO-31 cancer cell line. The class given is functional.
The test system of another test is MCF7. Description: In vitro anticancer activity was evaluated for the percentage growth of human breast MCF-7 cell line. The class given is functional. The method, boiled down: as §1
The test system of another test is CCRF-CEM. Description: In vitro cytotoxicity against human leukemia CCRF-CEM cancer cell line. The test is classed as functional.
The next test relates to SF-295. Nature of the test: In vitro cytotoxicity against human CNS SF-295 cancer cell line. The class given is functional.
Another test deals with NCI-H522. Nature of the test: In vitro cytotoxicity against human non-small cell lung NCI-H522 cancer cell line. The test is classed as functional.
The test system of test [5] is Nucleic Acid. Nature of the test: DNA binding ability by thermal denaturation studies using calf thymus DNA after incubation at 37 degree C for 0 hour. The test is classed as nucleic-acid assay. As to conditions: Bos taurus.
A further test relates to NCI-H460. Nature of the test: In vitro anticancer activity was evaluated for the percentage growth of human lung NCI-H460 cell line. The class given is functional. The method, boiled down: as §1
The test system of another test is SR. Description: In vitro cytotoxicity against human leukemia SR cancer cell line. The class given is functional.

Molecules are shown by their SMILES. Some results are limits rather than exact numbers.

By GI50 is commonly meant the concentration at which growth is held to half of that of the control. What is called ΔTm is the shift of the melting midpoint relative to a reference. Consider `COc1cc2c(cc1OCc1ccccc1)N=C[C@@H]1C[C@H](F)CN1C2=O`, for which the GI50 in the test on SW-620 was less than 10 nM; in the test with Hs-578T, less than 10 nM; with SF-268 [4], 10 nM; in the test on UO-31, less than 10 nM; in the test with CCRF-CEM it was less than 10 nM; in the test on SF-295 it was 30 nM. Also, the GI50 with NCI-H522 and with SR was less than 10 nM each time. The ΔTm in the test on Nucleic Acid [1] was 2.5 °C; in the test on Nucleic Acid [2], 2 °C; with Nucleic Acid [5], 1.1 °C. In addition, the Growth is on record as 19% with SF-268 [3], 0% in the test on MCF7 and 1% in the test with NCI-H460.
Turning to `COc1cc2c(cc1OCCCOc1cc3c(cc1OC)C(=O)N1C[C@@H](F)C[C@H]1C=N3)N=C[C@@H]1C[C@H](F)CN1C2=O`, the GI50 with SW-620 was determined as 4200 nM; with SF-268 [4] it was 2200 nM; with UO-31, 2400 nM; in the test with SF-295 it was 1960 nM; in the test on NCI-H522, 1880 nM; in the test on SR, 1540 nM. Moreover, the ΔTm in the test with Nucleic Acid [1] stood at 6.16 °C; with Nucleic Acid [2], 4.9 °C; in the test on Nucleic Acid [5] it was 3.1 °C. Moreover, the Growth with SF-268 [3], in the test on MCF7 and in the test with NCI-H460 was 0% each time.
For the compound `COc1cc2c(cc1O)N=C[C@@H]1C[C@@H](F)CN1C2=O`, the ΔTm in the test on Nucleic Acid [1] amounted to 2.25 °C; in the test on Nucleic Acid [2] it was 1.5 °C; with Nucleic Acid [5] it was 0.6 °C.
Regarding `COc1cc2c(cc1O)N=C[C@@H]1CCCN1C2=O`, the ΔTm in the test with Nucleic Acid [2] stood at 0.7 °C; in the test on Nucleic Acid [5] it was 0.3 °C.
On to `COc1cc2c(cc1OCCCCCOc1cc3c(cc1OC)C(=O)N1C[C@@H](F)C[C@H]1C=N3)N=C[C@@H]1C[C@H](F)CN1C2=O`, for which the GI50 with SW-620 was 20 nM; in the test on Hs-578T it was less than 10 nM; in the test with SF-268 [4] it was less than 10 nM; in the test on UO-31, less than 10 nM; in the test with CCRF-CEM, less than 10 nM; in the test with SF-295 it was less than 10 nM. The GI50 in the test with NCI-H522 and in the test with SR was less than 10 nM each time. Also, the ΔTm in the test with Nucleic Acid [1] stood at 17.4 °C; in the test with Nucleic Acid [2] it was 16 °C; in the test on Nucleic Acid [5] it was 14.2 °C. Further, the Growth with SF-268 [3], in the test on MCF7 and in the test on NCI-H460 was 0% in each case.
For `COc1cc2c(cc1O)N=C[C@@H]1C[C@H](F)CN1C2=O`, the GI50 with SW-620 was 1190 nM; in the test with Hs-578T it was 10 nM; in the test with SF-268 [4], 350 nM; in the test on UO-31, 170 nM; in the test with CCRF-CEM, 300 nM; with SF-295, 320 nM. Further, the GI50 is 410 nM in the test with NCI-H522 and 200 nM with SR. Also, the figures for the ΔTm in the test on Nucleic Acid [1], with Nucleic Acid [2] and with Nucleic Acid [5] were 2.2 °C, 1 °C and 0.3 °C, respectively. The Growth in the test on SF-268 [3], in the test with MCF7 and in the test on NCI-H460 was 0% throughout.
With `COc1cc2c(cc1OCCCOc1cc3c(cc1OC)C(=O)N1CCC[C@H]1C=N3)N=C[C@@H]1CCCN1C2=O`, the ΔTm in the test on Nucleic Acid [5] came to 10.2 °C.
`COc1cc2c(cc1OCCCCOc1cc3c(cc1OC)C(=O)N1C[C@@H](F)C[C@H]1C=N3)N=C[C@@H]1C[C@H](F)CN1C2=O`: the values for the ΔTm in the test on Nucleic Acid [1], with Nucleic Acid [2] and in the test with Nucleic Acid [5] were 13.8 °C, 12.3 °C and 4.6 °C, respectively.

(Values after ChEMBL document CHEMBL1146749, “The effect of C2-fluoro group on the biological activity of DC-81 and its dimers” (2004).)
